Activity calls are given as the source filed them. The rule behind the calls is not given here.
Assays:
Type in all cases: functional, cell-based
[1] = biological target: T1, Type-1 angiotensin II receptor (Homo sapiens) (UniProt P30556); assay: Antagonist activity at AT1 angiotensin receptor expressed in SKNSH cells at 100 nM by ELISA relative to control; design: scale not given: the % may be the effect or the level left
T1 sequence (whole entry): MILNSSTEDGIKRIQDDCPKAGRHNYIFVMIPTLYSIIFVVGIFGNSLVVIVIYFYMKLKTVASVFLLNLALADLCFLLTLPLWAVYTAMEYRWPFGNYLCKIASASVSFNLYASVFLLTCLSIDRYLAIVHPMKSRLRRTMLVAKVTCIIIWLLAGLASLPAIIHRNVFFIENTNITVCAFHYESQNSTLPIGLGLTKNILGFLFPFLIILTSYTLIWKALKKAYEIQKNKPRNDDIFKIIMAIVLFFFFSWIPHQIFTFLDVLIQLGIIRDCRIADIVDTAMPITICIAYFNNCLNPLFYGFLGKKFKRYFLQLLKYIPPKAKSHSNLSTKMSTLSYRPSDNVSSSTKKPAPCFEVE

[2] = biological target: Beta-2 adrenergic receptor (Homo sapiens) (UniProt P07550); assay: Antagonist activity at beta2 adrenergic receptor expressed in SKNSH cells at 100 nM by ELISA relative to control; design: scale not given: the % may be the effect or the level left
[3] = biological target: Cannabinoid receptor 2 (Homo sapiens) (UniProt P34972); assay: Antagonist activity at CB2 receptor expressed in HEK293 cells assessed as blockade of Hu210-mediated decrease in secreted alkaline phosphatase activity at 1 uM after 6 hrs relative to control
Outline: (§1)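 HEK-293 cells transiently co-transfected with pCRE-SeAP and a Flag-tagged receptor, 30,000 cells/well on poly-L-lysine. They were serum-starved 16–18 h, then exposed 6 h in serum-free medium to 10 μM forskolin (omitted for β2) plus the receptor agonist (100 nM), with or without peptide (1 μM). Heat-treated supernatant SeAP was read by CSPD chemiluminescence. Mean ± SEM, n = 6.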

[4] = biological target: T2, Type-2 angiotensin II receptor (Homo sapiens) (UniProt P50052); assay: Antagonist activity at AT2 angiotensin receptor expressed in SKNSH cells at 100 nM by ELISA; design: scale not given: the % may be the effect or the level left
T2 sequence (whole entry): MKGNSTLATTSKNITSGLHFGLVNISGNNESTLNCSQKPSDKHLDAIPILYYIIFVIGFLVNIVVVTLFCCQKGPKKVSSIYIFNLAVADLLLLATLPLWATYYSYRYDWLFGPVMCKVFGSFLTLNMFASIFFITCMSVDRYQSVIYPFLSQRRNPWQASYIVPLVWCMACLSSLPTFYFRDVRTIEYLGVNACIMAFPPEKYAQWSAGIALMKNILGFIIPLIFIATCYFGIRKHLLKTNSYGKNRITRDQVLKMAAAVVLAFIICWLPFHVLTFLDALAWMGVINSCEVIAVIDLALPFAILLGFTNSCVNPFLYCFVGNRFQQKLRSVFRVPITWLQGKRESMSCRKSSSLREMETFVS

[5] = biological target: T1, Type-1 angiotensin II receptor (Homo sapiens); assay: Antagonist activity at AT1 angiotensin receptor expressed in HEK293 cells assessed as blockade of angiotensin 2-mediated decrease in secreted alkaline phosphatase activity at 1 uM after 6 hrs relative to control; outline: as §1
[6] = biological target: Delta-type opioid receptor (Homo sapiens) (UniProt P41143); assay: Antagonist activity at delta opioid receptor expressed in HEK293 cells assessed as blockade of secreted alkaline phosphatase activity at 1 uM after 6 hrs relative to control; outline: as §1
[7] = biological target: Cannabinoid receptor 1 (Homo sapiens) (UniProt P21554); assay: Antagonist activity at flag tagged recombinant CB1 receptor expressed in HEK293 cells assessed as blockade of Hu210-induced increase in phospho ERK1/2 level
Outline: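 HEK-293 cells expressing Flag-tagged CB1 (2 × 10⁶ cells/well) were stimulated for 5 min with 100 nM Hu-210, with or without 10 μM antagonist. Phospho-ERK1/2 was quantified relative to untreated cells (100%). Mean ± SE of triplicate experiments.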

[8] = biological target: Cannabinoid receptor 1 (Homo sapiens) (UniProt P21554); assay: Antagonist activity at CB1 receptor expressed in HEK293 cells assessed as blockade of Hu210-mediated decrease in secreted alkaline phosphatase activity at 1 uM after 6 hrs relative to control; outline: as §1
[9] = biological target: T3, Alpha-2A adrenergic receptor (Homo sapiens) (UniProt P08913); assay: Antagonist activity at alpha2A adrenergic receptor expressed in HEK293 cells assessed as blockade of clonidine-mediated decrease in secreted alkaline phosphatase activity at 1 uM after 6 hrs relative to control; outline: as §1
T3 sequence (whole entry): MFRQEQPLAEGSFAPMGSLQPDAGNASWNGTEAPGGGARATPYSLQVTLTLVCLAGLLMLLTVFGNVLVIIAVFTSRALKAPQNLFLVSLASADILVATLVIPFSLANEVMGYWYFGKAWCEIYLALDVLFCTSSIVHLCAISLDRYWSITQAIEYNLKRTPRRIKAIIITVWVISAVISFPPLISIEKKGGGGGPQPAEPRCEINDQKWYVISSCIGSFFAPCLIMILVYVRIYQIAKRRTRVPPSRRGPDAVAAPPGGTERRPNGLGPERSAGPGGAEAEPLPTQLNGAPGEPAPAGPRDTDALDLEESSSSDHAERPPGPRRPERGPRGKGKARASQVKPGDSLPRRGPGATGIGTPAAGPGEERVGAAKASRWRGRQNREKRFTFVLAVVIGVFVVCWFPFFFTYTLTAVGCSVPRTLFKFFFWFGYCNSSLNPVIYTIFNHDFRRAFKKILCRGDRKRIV

[10] = biological target: Cannabinoid receptor 1 (Homo sapiens) (UniProt P21554); assay: Antagonist activity at CB1 receptor expressed in Neuro 2A cells assessed as blockade of Hu210-mediated increase in number of neurite outgrowth at 10 uM after 16 hrs
Outline: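 Neuro 2A cells transfected with Flag-tagged CB1 or CB2 were exposed 16 h in 0.1% FBS medium to 100 nM Hu-210 with or without 10 μM peptide. The percentage of cells extending neurites was scored and normalized to untreated cells (100%). Mean ± SE of triplicate experiments.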

[11] = biological target: Mu-type opioid receptor (Homo sapiens) (UniProt P35372); assay: Antagonist activity at mu opioid receptor expressed in SKNSH cells assessed as blockade of DAMGO-induced increase in antibody recognition at 100 nM by ELISA relative to control; design: scale not given: the % may be the effect or the level left
[12] = biological target: T3, Alpha-2A adrenergic receptor (Homo sapiens); assay: Antagonist activity at alpha2A adrenergic receptor expressed in SKNSH cells at 100 nM by ELISA relative to control; design: scale not given: the % may be the effect or the level left
[13] = biological target: Delta-type opioid receptor (Homo sapiens) (UniProt P41143); assay: Antagonist activity at delta opioid receptor expressed in HEK293 cells assessed as blockade of deltorphin 2-mediated decrease in secreted alkaline phosphatase activity at 1 uM after 6 hrs relative to control; outline: as §1
[14] = biological target: Mu-type opioid receptor (Homo sapiens) (UniProt P35372); assay: Antagonist activity at mu opioid receptor expressed in HEK293 cells assessed as blockade of secreted alkaline phosphatase activity at 1 uM after 6 hrs relative to control; outline: as §1
[15] = biological target: Cannabinoid receptor 1 (Homo sapiens) (UniProt P21554); assay: Antagonist activity at CB1 receptor expressed in SKNSH cells at 100 nM by ELISA relative to control; design: scale not given: the % may be the effect or the level left
[16] = biological target: T3, Alpha-2A adrenergic receptor (Homo sapiens); assay: Antagonist activity at alpha2A adrenergic receptor expressed in SKNSH cells assessed as blockade of clonidine-induced increase in antibody recognition at 100 nM by ELISA relative to control; design: scale not given: the % may be the effect or the level left

Chain of Cannabinoid receptor 1 (Homo sapiens) (P21554 whole entry): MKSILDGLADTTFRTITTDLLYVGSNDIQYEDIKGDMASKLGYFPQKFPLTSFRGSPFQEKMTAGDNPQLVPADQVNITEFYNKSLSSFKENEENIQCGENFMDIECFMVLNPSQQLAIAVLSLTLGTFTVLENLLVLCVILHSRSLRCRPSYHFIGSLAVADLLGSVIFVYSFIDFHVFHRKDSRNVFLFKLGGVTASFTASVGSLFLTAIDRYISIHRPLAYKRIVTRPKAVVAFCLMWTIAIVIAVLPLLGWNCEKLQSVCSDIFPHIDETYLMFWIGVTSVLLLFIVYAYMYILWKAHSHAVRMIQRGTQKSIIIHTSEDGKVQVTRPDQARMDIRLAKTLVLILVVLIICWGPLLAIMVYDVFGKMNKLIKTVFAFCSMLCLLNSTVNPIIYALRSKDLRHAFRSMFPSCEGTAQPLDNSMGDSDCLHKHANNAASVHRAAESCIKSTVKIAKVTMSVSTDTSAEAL
Chain of Mu-type opioid receptor (Homo sapiens) (P35372 whole entry): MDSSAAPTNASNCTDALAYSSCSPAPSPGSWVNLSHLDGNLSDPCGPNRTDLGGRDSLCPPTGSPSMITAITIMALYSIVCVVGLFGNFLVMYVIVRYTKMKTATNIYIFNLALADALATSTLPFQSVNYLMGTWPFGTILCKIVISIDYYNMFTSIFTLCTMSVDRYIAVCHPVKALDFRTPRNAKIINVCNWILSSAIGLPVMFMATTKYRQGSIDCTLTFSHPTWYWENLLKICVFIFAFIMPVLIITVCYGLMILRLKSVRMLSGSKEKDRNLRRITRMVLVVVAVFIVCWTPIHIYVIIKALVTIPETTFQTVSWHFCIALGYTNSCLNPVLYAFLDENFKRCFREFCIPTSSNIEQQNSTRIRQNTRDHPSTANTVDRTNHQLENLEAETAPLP
Chain of Delta-type opioid receptor (Homo sapiens) (P41143 whole entry): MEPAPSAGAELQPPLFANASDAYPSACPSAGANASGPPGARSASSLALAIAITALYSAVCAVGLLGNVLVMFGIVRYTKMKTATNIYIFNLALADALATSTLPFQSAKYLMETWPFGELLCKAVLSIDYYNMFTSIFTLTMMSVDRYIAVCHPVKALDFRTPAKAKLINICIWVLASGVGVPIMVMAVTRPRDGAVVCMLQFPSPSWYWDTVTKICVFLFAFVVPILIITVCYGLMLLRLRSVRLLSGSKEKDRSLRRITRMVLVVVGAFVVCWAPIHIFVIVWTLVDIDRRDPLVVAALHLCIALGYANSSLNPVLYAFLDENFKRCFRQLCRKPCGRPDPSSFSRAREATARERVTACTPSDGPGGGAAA
Chain of Beta-2 adrenergic receptor (Homo sapiens) (P07550 whole entry, looked up): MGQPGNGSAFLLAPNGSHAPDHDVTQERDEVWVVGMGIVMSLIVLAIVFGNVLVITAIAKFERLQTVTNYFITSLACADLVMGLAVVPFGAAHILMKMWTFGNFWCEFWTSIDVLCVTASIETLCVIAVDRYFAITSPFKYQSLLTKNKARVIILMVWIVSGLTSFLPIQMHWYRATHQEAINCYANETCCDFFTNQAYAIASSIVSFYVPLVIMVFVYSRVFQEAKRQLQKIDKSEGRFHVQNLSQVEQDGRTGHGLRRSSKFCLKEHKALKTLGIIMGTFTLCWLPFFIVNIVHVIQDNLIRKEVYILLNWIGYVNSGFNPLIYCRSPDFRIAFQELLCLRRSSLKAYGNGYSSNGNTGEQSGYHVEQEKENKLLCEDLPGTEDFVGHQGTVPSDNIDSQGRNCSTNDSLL
Chain of Cannabinoid receptor 2 (Homo sapiens) (P34972 whole entry): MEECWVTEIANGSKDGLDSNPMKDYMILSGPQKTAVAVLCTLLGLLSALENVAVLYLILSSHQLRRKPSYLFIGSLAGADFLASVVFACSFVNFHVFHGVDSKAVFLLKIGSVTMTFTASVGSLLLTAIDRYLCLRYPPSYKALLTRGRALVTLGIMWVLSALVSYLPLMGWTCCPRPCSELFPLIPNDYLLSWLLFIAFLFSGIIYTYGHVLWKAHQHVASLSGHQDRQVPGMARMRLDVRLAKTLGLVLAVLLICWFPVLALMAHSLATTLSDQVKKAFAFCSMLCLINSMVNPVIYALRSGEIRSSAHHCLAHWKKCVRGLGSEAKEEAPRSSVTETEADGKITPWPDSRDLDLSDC

An Activity [1] of 110%, an Activity [2] of 104% and an Activity [3] of 0.85 were found for `CC(C)C[C@H](NC(=O)[C@H](Cc1ccccc1)NC(=O)[C@H](CCCCN)NC(=O)[C@H](Cc1ccccc1)NC(=O)[C@H](CC(N)=O)NC(=O)[C@@H](NC(=O)[C@@H]1CCCN1)C(C)C)C(=O)N[C@@H](CO)C(=O)N[C@@H](Cc1cnc[nH]1)C(=O)O` [HEMOPRESSIN] in this work. It also gave an Activity [4] of 100%, an Activity [5] of 1.02 and an Activity [6] of 0.9. For the same molecule, the Activity [7] was “Active”, the Activity [8] was 1.07 and the Activity [9] was 0.53. The Activity [10] was “Active”, the Activity [11] was 141% and the Activity [12] was 103%. The Activity [13] was 0.59, the Activity [14] was 0.98 and the Activity [15] was 72%. It also gave an Activity [16] of 130%.

— ChEMBL document CHEMBL1156534, “Hemopressin is an inverse agonist of CB1 cannabinoid receptors” (Proc Natl Acad Sci U S A, 2007)
